# Activity calls are given as the source filed them. The rule behind the calls is not given here.
# Columns and labels:
# HCT-8 = experiment: Cytotoxicity against human HCT8 cells; format: functional, cell-based
# Method in brief: (§1)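 Cytotoxicity against a panel of six human tumor lines (A549, Bel-7402, BGC-823, HCT-8, HCT-116, A2780) was measured in vitro by MTT assay.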
# HCT-116 = experiment: Cytotoxicity against human HCT116 cells; format: functional, cell-based; method in brief: as §1
# A2780 = experiment: Cytotoxicity against human A2780 cells; format: functional, cell-based; method in brief: as §1
# Bel-7402 = experiment: Cytotoxicity against human Bel7402 cells; format: functional, cell-based; method in brief: as §1
# A549 = experiment: Cytotoxicity against human A549 cells; format: functional, cell-based; method in brief: as §1
# BGC-823 = experiment: Cytotoxicity against human BGC823 cells; format: functional, cell-based; method in brief: as §1
# [1] = Antiinflammatory activity in rat PMNC assessed as inhibition of platelet-activating factor-induced beta-glucuronidase release; format: functional
# Method in brief: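 In vitro assay on rat polymorphonuclear leukocytes stimulated with platelet-activating factor; β-glucuronidase release was measured, with a positive control run alongside. Inhibitory potency is reported as IC50 in µM.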
IC50 [1] [µM],Structure (SMILES),inhibition (HCT-8),inhibition (HCT-116),inhibition (A2780),inhibition (Bel-7402),inhibition (A549),inhibition (BGC-823)
–,O=C1C[C@H]2SS[C@@]34C[C@@H]1[C@@H]([C@H]2O)N3C(=O)[C@]12C[C@H]3C(=O)[C@H](C[C@H](O)[C@H]3N1C4=O)S2,inactive,inactive,inactive,inactive,inactive,inactive
–,CS[C@@]12C[C@H]3[C@@H]([C@@H](O)CC[C@@H]3O)N1C(=O)[C@@]13C[C@H]4C(=O)C[C@@H](S1)[C@H](O)[C@H]4N3C2=O,inactive,inactive,inactive,inactive,inactive,inactive
–,O=C1C[C@H]2SS[C@@]34C[C@@H]1[C@@H]([C@H]2O)N3C(=O)[C@@]12C[C@H]3C(=O)[C@@H](S1)[C@@H](O)[C@H](O)[C@H]3N2C4=O,inactive,inactive,inactive,inactive,inactive,inactive
–,O=C1C[C@@H]2SS[C@@]34C[C@@H]1[C@@H]([C@H]2O)N3C(=O)[C@@]12C[C@H]3C(=O)[C@H](S1)[C@H](O)[C@H](O)[C@H]3N2C4=O,inactive,inactive,inactive,inactive,inactive,inactive
–,O=C1C[C@@H]2SS[C@@]34C[C@@H]1[C@@H]([C@H]2O)N3C(=O)[C@@]12C[C@H]3C(=O)C[C@H](SS1)[C@H](O)[C@H]3N2C4=O,inactive,inactive,inactive,inactive,inactive,inactive
–,CS[C@@]12C[C@H]3[C@@H]([C@@H](O)CC[C@@H]3O)N1C(=O)[C@]1(SC)C[C@H]3[C@@H]([C@@H](O)CC[C@@H]3O)N1C2=O,inactive,inactive,inactive,inactive,inactive,inactive
–,CS[C@@]12C[C@H]3C(=O)C[C@H](O)[C@H](O)[C@H]3N1C(=O)[C@@]13C[C@H]4C(=O)C[C@@H](SS1)[C@H](O)[C@H]4N3C2=O,inactive,inactive,inactive,inactive,inactive,inactive
–,CS[C@@]12C[C@H]3C(=O)CC[C@H](O)[C@H]3N1C(=O)[C@]1(SC)C[C@H]3[C@@H]([C@@H](O)CC[C@@H]3O)N1C2=O,inactive,inactive,inactive,inactive,inactive,inactive
1.98,O=C1C[C@H]2S[C@@]34C[C@@H]1[C@@H]([C@H]2O)N3C(=O)[C@@]12C[C@H]3C(=O)[C@@H](S1)[C@H](O)[C@H](O)[C@H]3N2C4=O [EPICOCCIN E],inactive,inactive,inactive,inactive,inactive,inactive
–,CS[C@@]12C[C@H]3C(=O)CC[C@H](O)[C@H]3N1C(=O)[C@@]13C[C@H]4C(=O)C[C@@H](S1)[C@H](O)[C@H]4N3C2=O,inactive,inactive,inactive,inactive,inactive,inactive
4.16,CS[C@@]12C[C@H]3C(=O)CC[C@H](O)[C@H]3N1C(=O)[C@@]13C[C@H]4C(=O)C[C@@H](SS1)[C@H](O)[C@H]4N3C2=O [EPICOCCIN M],inactive,inactive,inactive,inactive,inactive,inactive
–,O=C1CC[C@H](O)[C@H]2[C@H]1C[C@@]13SS[C@]4(C[C@H]5[C@@H]([C@@H](O)CC[C@@H]5O)N4C1=O)C(=O)N23,inactive,inactive,inactive,inactive,inactive,inactive
4.95,CCO[C@@H]1[C@H](O)[C@@H]2[C@H]3C[C@@]4(S[C@@H]1C3=O)C(=O)N1[C@@H]3[C@@H](O)[C@H]5CC(=O)[C@@H]3C[C@@]1(SS5)C(=O)N24 [EPICOCCIN S],inactive,inactive,inactive,inactive,inactive,inactive
–,CS[C@@]12CC3=CC=C[C@H](O)[C@H]3N1C(=O)[C@]13C[C@@]4(O)[C@H](C=C[C@H](O)[C@H]4N1C2=O)S3,inactive,inactive,inactive,inactive,inactive,inactive
2.35,C[C@@H]1C(=O)O[C@H]2[C@H](O)[C@@]34[C@H]5C[C@@H](C(C)(C)C)[C@]36[C@@H](OC(=O)[C@@H]6O)O[C@@]4(C(=O)O5)[C@@]12O [GINKOLIDE B],–,–,–,–,–,–
–,O=C1N[C@@H](Cc2ccccc2)C(=O)N[C@H]1Cc1ccccc1,inactive,inactive,inactive,inactive,inactive,inactive
–,O=C1N2[C@H]3[C@H](C[C@]24SS[C@]12C[C@H]1[C@@H]([C@@H](O)CC[C@@H]1O)N2C4=O)[C@@H](O)CC[C@@H]3O,inactive,inactive,inactive,inactive,inactive,inactive
–,O=C1C[C@H]2SS[C@@]34C[C@@H]1[C@@H]([C@H]2O)N3C(=O)[C@@]12C[C@H]3C(=O)C[C@@H](S1)[C@H](O)[C@H]3N2C4=O,inactive,inactive,inactive,inactive,inactive,inactive
3.07,CS[C@@]12C[C@H]3C(=O)CC[C@H](O)[C@H]3N1C(=O)[C@]1(SC)C[C@H]3C(=O)CC[C@H](O)[C@H]3N1C2=O [EPICOCCIN G],inactive,inactive,inactive,inactive,inactive,inactive
–,CS[C@@]12C[C@H]3C(=O)C=C[C@H](O)[C@H]3N1C(=O)[C@]1(SC)C[C@H]3C(=O)CC[C@H](O)[C@H]3N1C2=O,inactive,inactive,inactive,inactive,inactive,inactive

# Reference: ChEMBL document CHEMBL1177738, “Thiodiketopiperazines produced by the endophytic fungus Epicoccum nigrum” (J Nat Prod, 2010)
